Measurements pooled from the literature.
Lines come from different studies, so protocols differ. Values after ≈ are worked out from the molar mass of the structure shown.

| Compound | organism | test | system | setting | quantity | value |
| --- | --- | --- | --- | --- | --- | --- |
| C/C(O)=C1\C(=O)C(CC(C)C)N(C(=O)CCCCCc2ccccc2)C1=O (stereo not drawn) | Stenotrophomonas maltophilia | microbial growth | ATCC13637 |  | MIC | > 200 µg/mL |
| CC(=O)C1=C(C)N2NC(c3ccccc3O)N(C(Cc3c[nH]c4ccccc34)C(=O)O)C2=NC1c1ccc(Cl)cc1 (stereo not drawn) | Streptococcus pyogenes | microbial growth | ATCC19615 | 10 µg/mL, 24 h | inhibition zone | 18 mm |
| O=C(O)CN1C(=O)/C(=C/c2ccc(-c3ccc(N(c4ccccc4)c4ccccc4)cc3)c3ccccc23)SC1=S | Streptococcus pyogenes | microbial growth, broth dilution | ATCC19615 |  | MIC | 1000 µg/mL (≈ 1750 µM) |
| CN(c1ccc(F)cc1)c1c(-c2ccc(F)cn2)nc2ccccn12 | Leishmania infantum | parasite growth |  | intracellular, amastigote | EC50 | 1.26 µM |
| O=C(N[C@@H](Cc1ccccc1)C(=O)c1noc(-c2ccccc2)n1)[C@H](Cc1ccccc1)NC(=O)N1CCOCC1 | Leishmania infantum | parasite growth |  | intracellular, amastigote | IC50 | > 64 µM |
| CC(=O)C1=C(C)N2NC(c3ccccc3O)N(C(C)C(=O)O)C2=NC1c1ccc(Cl)cc1 (stereo not drawn) | Streptococcus pyogenes | microbial growth | ATCC19615 | 15 µg/mL, 24 h | inhibition zone | 17 mm |
| O=C(O)CN1C(=O)/C(=C/c2c3ccccc3c(-c3ccc(N(c4ccccc4)c4ccccc4)cc3)c3ccccc23)SC1=S | Streptococcus pyogenes | microbial growth, broth dilution | ATCC19615 |  | MIC | > 1000 µg/mL |
| CS(=O)(=O)c1ccc(-c2c(-c3ccccn3)nc3n2CCC3)cc1 | Leishmania infantum | parasite growth |  | intracellular, amastigote | IC50 | > 64 µM |
| C[Si](C)(C)c1cc(C(=O)[C@H](Cc2ccccc2)NC(=O)[C@H](Cc2ccccc2)NC(=O)N2CCOCC2)no1 (single isomer, unassigned) | Leishmania infantum | parasite growth |  | intracellular, amastigote | IC50 | > 64 µM |
| CCCCCCC/C=C/C(=O)N1C(=O)/C(=C(/C)O)C(=O)C1Cc1ccc(O)cc1 (stereo not drawn) | Stenotrophomonas maltophilia | microbial growth | ATCC13637 |  | MIC | 100 µg/mL (≈ 250 µM) |
| COc1cc(OC)c(OC)cc1C=C1Oc2ccccc2C1=O | Streptococcus mutans | microbial growth | UA159 | 50 µM | inhibition | 30% |
| CC1(c2ccccc2O)Nn2c(nc(-c3ccc(Cl)cc3)c(C#N)c2=O)N1C(Cc1c[nH]c2ccccc12)C(=O)O (stereo not drawn) | Streptococcus pyogenes | microbial growth | ATCC19615 | 15 µg/mL, 24 h | inhibition zone | 32 mm |
| O=C(N[C@@H](Cc1ccccc1)C(=O)c1ncc(-c2ccccc2)o1)[C@H](Cc1ccccc1)NC(=O)N1CCOCC1 | Leishmania infantum | parasite growth |  | intracellular, amastigote | IC50 | > 64 µM |
| CCOC(=O)C1=C(C)N2NC(c3ccccc3O)N(C(Cc3c[nH]c4ccccc34)C(=O)O)C2=NC1c1ccc(Cl)cc1 (stereo not drawn) | Streptococcus pyogenes | microbial growth | ATCC19615 | 10 µg/mL, 24 h | inhibition zone | 18 mm |
| c1ccc(-c2nc3n(c2-c2ccncc2)CCC3)nc1 | Leishmania infantum | parasite growth |  | 5 days, intracellular, amastigote | EC50 | > 63.1 µM |
| O=C(O)CN1C(=O)/C(=C/c2ccc(-c3ccc(N(c4ccccc4)c4ccccc4)cc3)cc2)SC1=S | Streptococcus pyogenes | microbial killing, broth dilution | ATCC19615 |  | MBC | 500 µg/mL (≈ 957 µM) |
| O=C1C(=Cc2ccc(O)c(O)c2)Oc2ccccc21 | Streptococcus mutans | microbial growth | UA159 | 50 µM | inhibition | 40% |
| O=C(O)CN1C(=O)/C(=C/c2ccc(-c3ccc(N(c4ccccc4)c4ccccc4)cc3)c3ccccc23)NC1=S | Streptococcus pyogenes | microbial killing, broth dilution | ATCC19615 |  | MBC | > 1000 µg/mL |

| Compound | organism | test | system | setting | quantity | value |
| --- | --- | --- | --- | --- | --- | --- |
| CCOC(=O)C1=C(C)N2NC(C)(c3ccccc3O)N(C(C)C(=O)O)C2=NC1c1ccc(Cl)cc1 (stereo not drawn) | Streptococcus pyogenes | microbial growth | ATCC19615 | 10 µg/mL, 24 h | inhibition zone | 14 mm |
| O=C(N[C@@H](Cc1ccccc1)C(=O)c1cc(-c2ccccc2)no1)[C@H](Cc1ccccc1)NC(=O)N1CCOCC1 (mixture of isomers) | Leishmania infantum | parasite growth |  | intracellular, amastigote | IC50 | > 64 µM |
| Fc1ccc(NCc2c(-c3ccccn3)nc3ccccn23)cc1 | Leishmania infantum | parasite growth |  | intracellular, amastigote | IC50 | > 64 µM |
| O=C1NC(=S)N/C1=C\c1ccc(-c2ccc(N(c3ccccc3)c3ccccc3)cc2)cc1 | Streptococcus mutans | microbial growth, broth dilution | ATCC25175 |  | MIC | > 1000 µg/mL |
| O=C(N[C@@H](Cc1ccccc1)C(=O)c1c[nH]nn1)[C@H](Cc1ccccc1)NC(=O)N1CCOCC1 | Leishmania infantum | parasite growth |  | intracellular, amastigote | IC50 | > 64 µM |
| O=C1NC(=S)N/C1=C\c1ccc(-c2ccc(N(c3ccccc3)c3ccccc3)cc2)c2ccccc12 | Streptococcus pyogenes | microbial killing, broth dilution | ATCC19615 |  | MBC | > 1000 µg/mL |
| Clc1cccc(-c2c(-c3ccccn3)nc3n2CCC3)c1 | Leishmania infantum | parasite growth |  | 5 days, intracellular, amastigote | EC50 | 0.794 µM |
| O=C(N[C@@H](Cc1ccccc1)C(=O)c1ncc(-c2ccccc2)s1)[C@H](Cc1ccccc1)NC(=O)N1CCOCC1 | Leishmania infantum | parasite growth |  | intracellular, amastigote | IC50 | 32.5 µM |
| CC(C(=O)O)N1C2=NC(c3ccc(Cl)cc3)C3=C(OC(C)(C)OC3=O)N2NC1(C)c1ccccc1O (stereo not drawn) | Streptococcus pyogenes | microbial growth | ATCC19615 | 15 µg/mL, 24 h | inhibition zone | 22 mm |
| O=C(O)CN1C(=O)/C(=C/c2c3ccccc3c(-c3ccc(N(c4ccccc4)c4ccccc4)cc3)c3ccccc23)NC1=S | Streptococcus mutans | microbial growth, broth dilution | ATCC25175 |  | MIC | > 1000 µg/mL |
| CCOC(=O)C1=C(C)N2NC(C)(c3ccccc3O)N(C(Cc3c[nH]c4ccccc34)C(=O)O)C2=NC1c1ccc(Cl)cc1 (stereo not drawn) | Streptococcus pyogenes | microbial growth | ATCC19615 | 15 µg/mL, 24 h | inhibition zone | 31 mm |
| Fc1ccc(Nc2c(-c3ccccn3)nc3ccccn23)nc1 | Leishmania infantum | parasite growth |  | 5 days, intracellular, amastigote | EC50 | > 63.1 µM |
| O=C1NC(=S)S/C1=C\c1c2ccccc2c(-c2ccc(N(c3ccccc3)c3ccccc3)cc2)c2ccccc12 | Streptococcus pyogenes | microbial killing, broth dilution | ATCC19615 |  | MBC | > 1000 µg/mL |
| CCCCCCC/C=C/C(=O)N1C(=O)/C(=C(\O)c2ccccc2)C(=O)C1CC(C)C (stereo not drawn) | Stenotrophomonas maltophilia | microbial growth | ATCC13637 |  | MIC | > 200 µg/mL |
| Cc1ccccc1-c1c(-c2ccccn2)nc2n1CCC2 | Leishmania infantum | parasite growth |  | 5 days, intracellular, amastigote | EC50 | 1 µM |
| CCCCCCCCCCCCCCCCC#CC(=O)O | Leishmania infantum | parasite growth | mouse Splenocyte | 72 h, intracellular, amastigote | IC50 | 11.7 µM |
| c1ccc(-c2nc3n(c2-c2cccnc2)CCC3)nc1 | Leishmania infantum | parasite growth |  | intracellular, amastigote | IC50 | > 64 µM |
| CC(=O)C1=C(C)N2NC(C)(c3ccccc3O)N(C(C)C(=O)O)C2=NC1c1ccc(Cl)cc1 (stereo not drawn) | Streptococcus pyogenes | microbial growth | ATCC19615 | 15 µg/mL, 24 h | inhibition zone | 18 mm |
